Here are results for four compounds from ChEMBL document CHEMBL1122522, “Conformationally restricted retinoids” (1984).

Assay [1] has as its target T1, Ornithine decarboxylase (Mus musculus) (UniProt P00860).
T1 sequence (whole entry): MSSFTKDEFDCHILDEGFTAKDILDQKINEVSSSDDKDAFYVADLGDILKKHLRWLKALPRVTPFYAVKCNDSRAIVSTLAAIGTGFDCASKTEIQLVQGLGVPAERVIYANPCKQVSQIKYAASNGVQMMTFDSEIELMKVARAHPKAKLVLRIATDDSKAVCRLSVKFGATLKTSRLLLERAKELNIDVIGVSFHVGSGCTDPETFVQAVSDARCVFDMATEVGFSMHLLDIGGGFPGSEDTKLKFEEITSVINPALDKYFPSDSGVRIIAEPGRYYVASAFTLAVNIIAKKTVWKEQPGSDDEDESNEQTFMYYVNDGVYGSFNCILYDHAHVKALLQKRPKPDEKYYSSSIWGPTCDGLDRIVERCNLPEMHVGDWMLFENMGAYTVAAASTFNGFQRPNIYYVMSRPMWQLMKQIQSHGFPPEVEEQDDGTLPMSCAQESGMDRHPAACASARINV
Put plainly: Inhibition of the induction of ornithine decarboxylase in mouse epidermis by the tumor promoter 12-O-tetradecanoylphorbol-13-acetate (ODC) at dose 1.7 nmol.

In assay [2] the test system is Cricetinae gen. sp. Description: Activity of compound the was expressed as ratio of active hamster tracheal organ cultures(TOC) to the total cultures at 10e-8 M concentration; 6/7. Type of assay: functional, Cricetulus griseus, Trachea. An outline of the steps:
(§1)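 Tracheal organ cultures came from vitamin A-deficient hamsters. Each culture was scored for reversal of keratinization and reported as active cultures out of total cultures at each retinoid concentration tested (10⁻⁸ to 10⁻¹² M). The protocol followed earlier published methods.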

The target in assay [3] is T1, Ornithine decarboxylase (Mus musculus). Put plainly: Inhibition of the induction of ornithine decarboxylase in mouse epidermis by the tumor promoter 12-O-tetradecanoylphorbol-13-acetate (ODC) at dose 17 nmol.
Assay [4] deals with Cricetinae gen. sp. Description: Molarity required to effect reversal of keratinization in 50% of cultures. Type of assay: functional, Cricetulus griseus.
Assay [5] has as its system Cricetinae gen. sp. Put plainly: Activity of compound the was expressed as ratio of active hamster tracheal organ cultures(TOC) to the total cultures at 10e-9 M concentration; 4/7. Type of assay: functional, Cricetulus griseus, Trachea. An outline of the steps: as §1
In assay [6] the test system is Cricetinae gen. sp. Put plainly: Activity of compound the was expressed as ratio of active hamster tracheal organ cultures(TOC) to the total cultures at 10e-10 M concentration; 3/7. Type of assay: functional, Cricetulus griseus, Trachea. An outline of the steps: as §1
The species named for assay [7] is Mus musculus. Put plainly: Percent decrease in average number of papillomas at dose 1.7 nmol *-p<0.01. Type of assay: functional. An outline of the steps:
(§2)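 Female Charles River CD-1 mice, 8 weeks old, in random groups of 25–30, were shaved 2 days before initiation with 200 nmol DMBA in acetone on the back. From 2 weeks on, 8.5 nmol TPA was applied twice weekly for 20 weeks. Retinoid in 0.2 mL acetone, or acetone alone for controls, was given 1 h before each TPA dose. Papillomas were counted weekly, and mean papillomas per mouse were compared with controls at 20 weeks.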

The species named for assay [8] is Mus musculus. Put plainly: Percent decrease in average number of papillomas at dose 17 nmol *-p<0.001. Type of assay: functional. An outline of the steps:
as §2

For assay [9], the system named is Cricetinae gen. sp. Put plainly: Activity of compound the was expressed as ratio of active hamster tracheal organ cultures(TOC) to the total cultures at 10e-10 M concentration; 18/19. Type of assay: functional, Cricetulus griseus, Trachea. An outline of the steps: as §1
Assay [10] can be described thus: Percent survivors at dose 67 umol/kg day. Type of assay: functional, Mus musculus. An outline of the steps:
(§3)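 Adult female Swiss mice (20–25 g) had chow and water ad libitum. The retinoid was homogenized as a suspension in aqueous 8% Cremophor EL plus 10% propylene glycol. It was given ip as 10 weekday injections over 14 days. Controls received vehicle alone. Survivors were weighed on days 1, 5, 10 and 15, and dates of death were recorded. Survival was scored at days 8 and 15.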

The species named for assay [11] is Mus musculus. Put plainly: Tested for percentage of mice with papillomas in a 20-week anti-papilloma experiment in female CD-1 mice at dose 170 nmol.
Assay [12] is filed under the species Mus musculus. Put plainly: Tested for relative activity in a 20-week anti-papilloma experiment in female CD-1 mice at dose 17 nmol. Type of assay: functional. An outline of the steps: as §2
Assay [13] in a line: Mortality range in days at dose 300 umol/kg day; 10-14. Type of assay: functional, Mus musculus. An outline of the steps:
as §3

The nature of assay [14]: Mortality range in days at dose 600 umol/kg day; 7-13. Type of assay: functional, Mus musculus. An outline of the steps:
as §3

The species named for assay [15] is Mus musculus. Description: Percent decrease in average number of papillomas at dose 170 nmol *-p<0.001. Type of assay: functional. An outline of the steps: as §2
The species named for assay [16] is Mus musculus. Put plainly: Tested for relative activity in a 20-week anti-papilloma experiment in female CD-1 mice at dose 1.7 nmol. Type of assay: functional. An outline of the steps: as §2
Assay [17] is described as follows: Mortality range in days at dose 200 umol/kg day; 14-15. Type of assay: functional, Mus musculus. An outline of the steps: as §3
For assay [18], the system named is Cricetinae gen. sp. Put plainly: Activity of compound the was expressed as ratio of active hamster tracheal organ cultures(TOC) to the total cultures at 10e-11 M concentration; 10/20. Type of assay: functional, Cricetulus griseus, Trachea. An outline of the steps: as §1
The subject of assay [19] is Cricetinae gen. sp. Put plainly: Activity of compound the was expressed as ratio of active hamster tracheal organ cultures(TOC) to the total cultures at 10e-12 M concentration; 3/19. Type of assay: functional, Cricetulus griseus, Trachea. An outline of the steps: as §1
Assay [20] can be described thus: Percent survivors at dose 200 umol/kg day. Type of assay: functional, Mus musculus. An outline of the steps:
as §3

Assay [21] in a line: Percent survivors at dose 300 umol/kg day. Type of assay: functional, Mus musculus. An outline of the steps: as §3
Assay [22] is described as follows: Percent survivors at dose 600 umol/kg day. Type of assay: functional, Mus musculus. An outline of the steps: as §3
Assay [23] in a line: Percent survivors at dose 100 umol/kg day. Type of assay: functional, Mus musculus. An outline of the steps: as §3
Assay [24] in a line: Percent survivors at dose 33 umol/kg day. Type of assay: functional, Mus musculus. An outline of the steps: as §3
Assay [25] concerns Cricetinae gen. sp. Put plainly: Activity of compound the was expressed as ratio of active hamster tracheal organ cultures(TOC) to the total cultures at 10e-12 M concentration; 0/6. To be noted: in the assay text read “1 nM” for “10 pM”. Type of assay: functional, Cricetulus griseus, Trachea. An outline of the steps:
as §1

Assay [26] deals with Cricetinae gen. sp. Description: Activity of compound the was expressed as ratio of active hamster tracheal organ cultures(TOC) to the total cultures at 10e-11 M concentration; 7/7. Type of assay: functional, Cricetulus griseus, Trachea. To be noted: in the assay text read “10e-9 M” for “100 pM”. An outline of the steps:
as §1

Assay [27] has as its system Cricetinae gen. sp. Put plainly: Activity of compound the was expressed as ratio of active hamster tracheal organ cultures(TOC) to the total cultures at 10e-10 M concentration; 7/7. Type of assay: functional, Cricetulus griseus, Trachea. To be noted: in the assay text read “10e-8 M” for “1 nM”. An outline of the steps: as §1
In assay [28] the target is T1, Ornithine decarboxylase (Mus musculus). Description: Inhibition of the induction of ornithine decarboxylase in mouse epidermis by the tumor promoter 12-O-tetradecanoylphorbol-13-acetate (ODC) at dose 17 nmol * p<0.001.
Assay [29] has the same target. Put plainly: Inhibition of the induction of ornithine decarboxylase in mouse epidermis by the tumor promoter 12-O-tetradecanoylphorbol-13-acetate (ODC) at dose 1.7 nmol * p<0.001.

As usually defined, the inhibition is the share of the control response that was lost under treatment. Take `CC1=C(/C=C/C(C)=C/C=C/c2ccc(C(=O)O)cc2)C(C)(C)CCC1` [PELRETIN]: the inhibition in assay [1] turned out to be 33%; in assay [3] it was 56%. In addition, the Activity in assay [2] worked out at 6%; in assay [5], 57%; in [6], 3%. Besides, the ED50 in [4] came out at 4e-10.

In turn, `CC1=C(/C=C/C(C)=C/c2ccc(C(=O)O)cc2)C(C)(C)CCC1` showed an inhibition in assay [1] of 77%. In assay [4], the ED50 came to 3e-10.

Turning to `CC1=C(/C=C/C(C)=C/C=C/C(C)=C/C(=O)O)C(C)(C)CCC1` [TRETINOIN], the Decrease in assay [7] is 56.2%; in assay [8], 74.1%; in assay [15], 89.6%. In addition, the Activity in assay [9] was 18%; in assay [12], 47%; in assay [16] it was 69%; in assay [18] it was 10%; in assay [19], 3%. Further, the “Survivors at day 8” value in [10] is reported as 100%; in assay [20] it was 100%; in assay [21], 100%; in assay [22] it was 95%; in assay [23], 100%; in assay [24] it was 100%. Besides, the “Survivors at day 15” value in [10] was 100%; in assay [20], 63%; in assay [21], 0%; in [22] it was 0%; in assay [23], 100%; in [24], 100%. In assay [11], the “mice with papillomas %” value is 40%. Further, the Mortality range in assay [13] is 14 days; in assay [14], 13 days; in assay [17], 15 days. Further, the ED50 in assay [4] came to 1e-11.

Turning to `CCOC(=O)c1ccc(/C=C(\C)[C@H]2CC2C2=C(C)CCCC2(C)C)cc1` (some centres undefined), the Activity in [25] was found to be 0%; in [26], 7%; in assay [27] it was 7%. Further, the ED50 in assay [4] was 3e-10. The figures for the inhibition in [28] and in [29] were 80% and 77%, respectively.
